From ChEMBL document CHEMBL1926594, “Molecular modeling studies, synthesis, configurational stability and biological activity of 8-chloro-2,3,5,6-tetrahydro-3,6-dimethyl-pyrrolo[1,2,3-de]-1,2,4-benzothiadiazine 1,1-dioxide” (Bioorg Med Chem, 2011)

Columns and labels:
DIV7-10 = assay: Positive allosteric modulation activity at AMPA receptor in Sprague-Dawley rat cortical neuronal DIV7-10 cells assessed as increase in kainate induced currents at 100 uM by patch clamp electrophysiological method; type: cell-based
Outline: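 Cortical neurons from newborn Sprague–Dawley rats: trypsin-dispersed, plated on poly-L-lysine and switched to BME/Neurobasal with B27 after 24 h, with 1 µM Ara-C added at DIV5. Whole-cell voltage-clamp at room temperature on DIV7-10 cells. Kainate-evoked currents recorded with co-application of epimeric mixture at 100 µM. Potentiation given as mean ± SE, n = 4.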

[1] = Configurational stability of compound in water-acetonitrile assessed as forward rate equilibrium epimerization at pH 2.2 using C-8 column by stopped flow bidimensional recycling HPLC; type: physicochemical; details: buffer
Outline: (§1)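 Stopped-flow bidimensional recycling HPLC on the (3*,6R) epimeric mixture. Epimers separated on Chiralcel OD-R at 0 °C with water/acetonitrile 50:50 (v/v). One epimer is trapped on a Supelcosil LC-8 (C8) reactor column and epimerizes at 37.5 °C in chloroacetate buffer pH 2.20 or phosphate buffer pH 7.00 (ionic strength 0.01). Column recooled to 0 °C, epimers re-separated, n = 4. Rate constants from first-order reversible kinetics.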

[2] = Configurational stability of compound in water-acetonitrile assessed as forward rate epimerization at 5 degC by dynamic HPLC analysis; type: physicochemical; details: buffer
Outline: (§2)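 Dynamic HPLC on the (3*,6R) epimeric mixture: isocratic Chiralcel OD-R column, water/acetonitrile 50:50 (v/v), run at temperatures of 5-37 °C. Sample at 100 μg/mL final, 20 μL injected, UV detection at 254 nm. Interconversion rate constants obtained from elution profiles by integration of the interconverting peak areas.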

[3] = Configurational stability of compound in water-acetonitrile assessed as forward equilibrium rate epimerization at 37 degC by dynamic HPLC analysis; type: physicochemical; details: buffer; outline: as §2
[4] = Configurational stability of compound in water-acetonitrile assessed as forward rate equilibrium epimerization at pH 7 using C-8 column by stopped flow bidimensional recycling HPLC; type: physicochemical; details: buffer; outline: as §1
[5] = Configurational stability of compound in water-acetonitrile assessed as forward equilibrium rate epimerization at 5 degC by dynamic HPLC analysis; type: physicochemical; details: buffer; outline: as §2
[6] = Configurational stability of compound in water-acetonitrile assessed as forward rate epimerization at 37 degC by dynamic HPLC analysis; type: physicochemical; details: buffer; outline: as §2
[7] = Configurational stability of compound in water-acetonitrile assessed as backward rate epimerization at 25 degC by dynamic HPLC analysis; type: physicochemical; details: buffer; outline: as §2
[8] = Configurational stability of compound in water-acetonitrile assessed as forward rate epimerization at pH 7 using IAM column by stopped flow bidimensional recycling HPLC; type: physicochemical; details: artificial membrane
Outline: (§3)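 sf-BD-rHPLC with an IAM-based reactor column. (3*,6R) epimers separated on Chiralcel OD-R at 0 °C using water/acetonitrile 50:50 (v/v). Trapped epimer interconverts at 37.5 °C in chloroacetate buffer pH 2.20 or phosphate buffer pH 7.00 (ionic strength 0.01), then is re-separated at 0 °C, n = 4. Forward, backward and equilibrium rate constants derived from peak areas.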

[9] = Configurational stability of compound in water-acetonitrile assessed as backward rate epimerization at pH 7 using C-8 column by stopped flow bidimensional recycling HPLC; type: physicochemical; details: buffer; outline: as §1
[10] = Configurational stability of compound in water-acetonitrile assessed as forward equilibrium rate epimerization at 25 degC by dynamic HPLC analysis; type: physicochemical; details: buffer; outline: as §2
[11] = Configurational stability of compound in water-acetonitrile assessed as backward rate equilibrium epimerization at pH 2.2 using IAM column by stopped flow bidimensional recycling HPLC; type: physicochemical; details: artificial membrane; outline: as §3
[12] = Configurational stability of compound in water-acetonitrile assessed as backward rate epimerization at 37 degC by dynamic HPLC analysis; type: physicochemical; details: buffer; outline: as §2
[13] = Configurational stability of compound in water-acetonitrile assessed as backward rate equilibrium epimerization at pH 7 using C-8 column by stopped flow bidimensional recycling HPLC; type: physicochemical; details: buffer; outline: as §1
[14] = Configurational stability of compound in water-acetonitrile assessed as backward rate equilibrium epimerization at pH 7 using IAM column by stopped flow bidimensional recycling HPLC; type: physicochemical; details: artificial membrane; outline: as §3
[15] = Configurational stability of compound in water-acetonitrile assessed as backward rate epimerization at pH 2.2 using C-8 column by stopped flow bidimensional recycling HPLC; type: physicochemical; details: buffer; outline: as §1
[16] = Configurational stability of compound assessed as half life using IAM column by stopped flow bidimensional recycling HPLC; type: physicochemical; details: IAM column (stationary phase); outline: as §3
[17] = Configurational stability of compound in water-acetonitrile assessed as forward rate epimerization at pH 7 using C-8 column by stopped flow bidimensional recycling HPLC; type: physicochemical; details: buffer; outline: as §1
[18] = Configurational stability of compound in water-acetonitrile assessed as backward rate epimerization at pH 7 using IAM column by stopped flow bidimensional recycling HPLC; type: physicochemical; details: artificial membrane; outline: as §3
[19] = Configurational stability of compound in water-acetonitrile assessed as forward rate epimerization at pH 2.2 using C-8 column by stopped flow bidimensional recycling HPLC; type: physicochemical; details: buffer; outline: as §1
[20] = Configurational stability of compound in water-acetonitrile assessed as forward rate equilibrium epimerization at pH 7 using IAM column by stopped flow bidimensional recycling HPLC; type: physicochemical; details: artificial membrane; outline: as §3
[21] = Configurational stability of compound assessed as half life using C-8 column by stopped flow bidimensional recycling HPLC; type: physicochemical; details: C-8 column (stationary phase); outline: as §1
[22] = Configurational stability of compound in water-acetonitrile assessed as backward rate epimerization at pH 2.2 using IAM column by stopped flow bidimensional recycling HPLC; type: physicochemical; details: artificial membrane; outline: as §3
[23] = Configurational stability of compound in water-acetonitrile assessed as forward rate epimerization at 25 degC by dynamic HPLC analysis; type: physicochemical; details: buffer; outline: as §2
[24] = Configurational stability of compound in water-acetonitrile assessed as forward rate equilibrium epimerization at pH 2.2 using IAM column by stopped flow bidimensional recycling HPLC; type: physicochemical; details: artificial membrane; outline: as §3
[25] = Configurational stability of compound in water-acetonitrile assessed as backward rate epimerization at 5 degC by dynamic HPLC analysis; type: physicochemical; details: buffer; outline: as §2
[26] = Configurational stability of compound in water-acetonitrile assessed as forward rate epimerization at pH 2.2 using IAM column by stopped flow bidimensional recycling HPLC; type: physicochemical; details: artificial membrane; outline: as §3
[27] = Configurational stability of compound in water-acetonitrile assessed as backward rate equilibrium epimerization at pH 2.2 using C-8 column by stopped flow bidimensional recycling HPLC; type: physicochemical; details: buffer; outline: as §1
[28] = Chemical stability of compound assessed as compound hydrolysis at pH 2.2 at 37.5 degC after 90 mins; type: physicochemical; details: buffer, pH 2.2, 1.5 h
Outline: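 (3*,6R) epimeric mixture held on reactor column in chloroacetate buffer (ionic strength 0.01, pH 2.20) at 37.5 °C for up to 90 min. Hydrolysis checked by the sf-BD-rHPLC method: Chiralcel OD-R separative column at 0 °C, water/acetonitrile 50:50 (v/v) eluent.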

Work on CC1NS(=O)(=O)c2cc(Cl)cc3c2N1C[C@H]3C (mixture of isomers) yielded an Activity (DIV7-10) of 250%.
Compound CC1NS(=O)(=O)c2cc(Cl)cc3c2N1C[C@@H]3C (mixture of isomers) has a K [1] of 6.68 ×10⁻⁴ /s, a K [2] of 0.17 ×10⁻⁴ /s and a K [3] of 1.99 ×10⁻⁴ /s. The K [4] was 5.9 ×10⁻⁴ /s, the K [5] was 0.23 ×10⁻⁴ /s and the K [6] was 1.28 ×10⁻⁴ /s. For the same compound, the K [7] was 0.76 ×10⁻⁴ /s, the K [8] was 5.3 ×10⁻⁴ /s and the K [9] was 2.34 ×10⁻⁴ /s. The K [10] was 1.87 ×10⁻⁴ /s, the K [11] was 9.63 ×10⁻⁴ /s and the K [12] was 0.71 ×10⁻⁴ /s. The K [13] was 7.77 ×10⁻⁴ /s, the K [14] was 8.93 ×10⁻⁴ /s and the K [15] was 2.26 ×10⁻⁴ /s. The half-life [16] was 10 min, the Activity (DIV7-10) was 112% and the K [17] was 4.49 ×10⁻⁴ /s. The K [18] was 2.75 ×10⁻⁴ /s, the K [19] was 4.61 ×10⁻⁴ /s and the K [20] was 7.2 ×10⁻⁴ /s. It also gave a half-life [21] of 10 min, a K [22] of 3.48 ×10⁻⁴ /s and a K [23] of 1.11 ×10⁻⁴ /s. For the same compound, the K [24] was 10.7 ×10⁻⁴ /s, the K [25] was 0.06 ×10⁻⁴ /s and the K [26] was 6.68 ×10⁻⁴ /s. It also gave a K [27] of 6.52 ×10⁻⁴ /s.
In the case of CC1CN2c3c1cc(Cl)cc3S(=O)(=O)NC2C (stereo not given), the Stability [28] is reported as “Stable”.
